For 25 molecules, Activity and DC50 results are on record in ChEMBL document CHEMBL4765369, “Optimal linker length for small molecule PROTACs that selectively target p38α and p38β for degradation” (Eur J Med Chem, 2020).

Data set [1] has as its target T1, Protein cereblon/Mitogen-activated protein kinase 14 (Homo sapiens, UniProt Q16539+Q96SW2). The experiment in a line: Protac activity at CRBN/p38alpha in human BBL358 cells assessed as p38alpha degradation at 10 uM measured after 24 hrs by immunoblotting analysis. The format is cell-based. The gist of the method:
(§1)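 BBL358 or T47D cells given compound 10 µM for 24 h. RIPA lysates run on SDS-PAGE and immunoblotted for p38α. Odyssey infrared band intensities give p38α/tubulin ratio, normalised to untreated cells and reported as % degradation. Mean ±SEM with n=2 or more (one set: n=2 BBL358, n=1 T47D).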
(In general: Immunoblotting shows a protein as a band on a membrane.)
Target sequence in this assay (Q16539 2-360 limits assumed): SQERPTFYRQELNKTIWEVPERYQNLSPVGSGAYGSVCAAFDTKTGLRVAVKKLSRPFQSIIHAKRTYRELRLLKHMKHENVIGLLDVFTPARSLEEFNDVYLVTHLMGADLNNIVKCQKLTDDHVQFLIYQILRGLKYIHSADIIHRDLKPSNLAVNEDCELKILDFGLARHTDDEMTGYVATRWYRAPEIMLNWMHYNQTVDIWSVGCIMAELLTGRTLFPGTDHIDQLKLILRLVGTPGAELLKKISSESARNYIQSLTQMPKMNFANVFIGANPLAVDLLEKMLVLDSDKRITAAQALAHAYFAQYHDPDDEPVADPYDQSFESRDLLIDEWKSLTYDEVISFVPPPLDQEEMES
Target sequence in this assay (Q96SW2 whole entry partner): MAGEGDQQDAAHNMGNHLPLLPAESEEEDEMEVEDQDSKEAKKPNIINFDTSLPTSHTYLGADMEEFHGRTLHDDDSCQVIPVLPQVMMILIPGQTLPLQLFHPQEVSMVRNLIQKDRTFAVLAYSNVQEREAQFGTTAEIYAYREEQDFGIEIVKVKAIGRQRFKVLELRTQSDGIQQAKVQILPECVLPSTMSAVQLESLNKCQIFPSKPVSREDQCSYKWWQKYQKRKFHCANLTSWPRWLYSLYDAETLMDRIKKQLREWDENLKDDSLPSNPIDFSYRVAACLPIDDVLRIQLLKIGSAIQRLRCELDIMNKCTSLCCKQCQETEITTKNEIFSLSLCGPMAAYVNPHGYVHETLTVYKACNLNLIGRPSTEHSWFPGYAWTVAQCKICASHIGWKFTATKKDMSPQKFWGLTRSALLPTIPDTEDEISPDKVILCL

Data set [2] deals with T1, Protein cereblon/Mitogen-activated protein kinase 14. The experiment in a line: Protac activity at CRBN/p38alpha in human T47D cells assessed as p38alpha degradation at 10 uM measured after 24 hrs by immunoblotting analysis. The format is cell-based. The gist of the method:
as §1
Target sequence in this assay (Q16539 2-360 limits assumed): as the sequence (Q16539 2-360 limits assumed) above
Target sequence in this assay (Q96SW2 whole entry partner): as the sequence (Q96SW2 whole entry partner) above

The target is the same in data set [3]. The experiment in a line: Protac activity at CRBN/p38alpha in human MDA-MB-231 cells assessed as reduction in UV-induced MK2 phosphorylation at 1 uM after 24 hrs by immunoblotting analysis. The class given is cell-based. In short, it runs like this:
(§2)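 MDA-MB-231 cells pre-incubated with compound, then p38α pathway stimulated with UV at 30 J/m2; PH797804 reference at 2 µM. Lysates immunoblotted for phospho-MK2. Cells grown in DMEM with 10% FBS at 37 °C, 5% CO2.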
Target sequence in this assay (Q16539 2-360 limits assumed): as the sequence (Q16539 2-360 limits assumed) above
Target sequence in this assay (Q96SW2 whole entry partner): as the sequence (Q96SW2 whole entry partner) above

For data set [4] the target is unchanged. Description: Protac activity at CRBN/p38alpha in human MDA-MB-231 cells assessed as p38alpha degradation at 1 uM measured after 24 hrs by immunoblotting analysis. The format is cell-based. In short, it runs like this:
(§3)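 MDA-MB-231 and T47D cells exposed 24 h to 1 µM; N-methylated imide analogues tested alongside. RIPA lysates immunoblotted for p38α, intensities quantified from infrared imaging.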
Target sequence in this assay (Q16539 2-360 limits assumed): as the sequence (Q16539 2-360 limits assumed) above
Target sequence in this assay (Q96SW2 whole entry partner): as the sequence (Q96SW2 whole entry partner) above

The target is the same in data set [5]. Description: Protac activity at CRBN/p38alpha in human T47D cells assessed as p38alpha degradation at 1 uM measured after 24 hrs by immunoblotting analysis. The class given is cell-based. In short, it runs like this:
as §3
Target sequence in this assay (Q16539 2-360 limits assumed): as the sequence (Q16539 2-360 limits assumed) above
Target sequence in this assay (Q96SW2 whole entry partner): as the sequence (Q96SW2 whole entry partner) above

Data set [6] shares this target. Description: Protac activity at CRBN/p38alpha in […] cells assessed as p38alpha degradation at 1 uM measured after 24 hrs by immunoblotting analysis. The format is cell-based.
Target sequence in this assay (Q16539 2-360 limits assumed): as the sequence (Q16539 2-360 limits assumed) above
Target sequence in this assay (Q96SW2 whole entry partner): as the sequence (Q96SW2 whole entry partner) above
In data set [7] the target is T2, Protein cereblon/Mitogen-activated protein kinase 11 (Homo sapiens, UniProt Q15759+Q96SW2). The experiment in a line: Protac activity at CRBN/p38beta in human retina epithelial cells assessed as p38beta degradation at 1 uM measured after 24 hrs by immunoblotting analysis. The format is tissue-based. As to conditions: Epithelial cell.
Target sequence in this assay (Q15759 whole entry, looked up): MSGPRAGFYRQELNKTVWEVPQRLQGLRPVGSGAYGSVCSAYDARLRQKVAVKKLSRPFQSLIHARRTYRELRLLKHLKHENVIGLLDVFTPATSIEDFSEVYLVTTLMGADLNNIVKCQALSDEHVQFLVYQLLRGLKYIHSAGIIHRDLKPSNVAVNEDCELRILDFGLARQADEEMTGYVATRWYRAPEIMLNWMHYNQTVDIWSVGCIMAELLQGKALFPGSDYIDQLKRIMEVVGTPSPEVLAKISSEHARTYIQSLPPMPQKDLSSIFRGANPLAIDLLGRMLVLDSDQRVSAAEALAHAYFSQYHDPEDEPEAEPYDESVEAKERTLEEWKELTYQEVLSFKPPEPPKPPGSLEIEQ
Target sequence in this assay (Q96SW2 whole entry, looked up): as the sequence (Q96SW2 whole entry partner) above
Data set [8] has as its target T2, Protein cereblon/Mitogen-activated protein kinase 11. Description: Protac activity at CRBN/p38beta in […] cells assessed as p38beta degradation at 1 uM measured after 24 hrs by immunoblotting analysis. The format is cell-based.
Target sequence in this assay (Q15759 whole entry, looked up): as the sequence (Q15759 whole entry, looked up) above
Target sequence in this assay (Q96SW2 whole entry, looked up): as the sequence (Q96SW2 whole entry partner) above
Data set [9] is described as follows: Protac activity at CRBN/p38alpha in mouse bone marrow derived macrophages assessed as p38alpha degradation at 1 uM measured after 24 hrs by immunoblotting analysis. The conditions noted are these: Macrophage.
A short description of data set [10]: Protac activity at CRBN/p38beta in mouse bone marrow derived macrophages assessed as p38beta degradation at 1 uM measured after 24 hrs by immunoblotting analysis. As to conditions: Macrophage.
In data set [11] the target is T2, Protein cereblon/Mitogen-activated protein kinase 11. Description: Protac activity at CRBN/p38beta in human MDA-MB-231 cells assessed as p38beta degradation at 1 uM measured after 24 hrs by immunoblotting analysis. The format is cell-based.
Target sequence in this assay (Q15759 whole entry): as the sequence (Q15759 whole entry, looked up) above
Target sequence in this assay (Q96SW2 whole entry): as the sequence (Q96SW2 whole entry partner) above
The target in data set [12] is T1, Protein cereblon/Mitogen-activated protein kinase 14. The experiment in a line: Protac activity at CRBN/p38alpha in human T47D cells assessed as p38alpha degradation measured after 24 hrs by immunoblotting analysis. The class given is cell-based. In short, it runs like this: (§4)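 T47D and MDA-MB-231 cells treated with a concentration series for 24 h; lysates immunoblotted for p38α. p38α/tubulin band ratio normalised to untreated cells; DC50 (conc. giving 50% degradation) fitted from biological duplicates.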
Target sequence in this assay (Q16539 whole entry): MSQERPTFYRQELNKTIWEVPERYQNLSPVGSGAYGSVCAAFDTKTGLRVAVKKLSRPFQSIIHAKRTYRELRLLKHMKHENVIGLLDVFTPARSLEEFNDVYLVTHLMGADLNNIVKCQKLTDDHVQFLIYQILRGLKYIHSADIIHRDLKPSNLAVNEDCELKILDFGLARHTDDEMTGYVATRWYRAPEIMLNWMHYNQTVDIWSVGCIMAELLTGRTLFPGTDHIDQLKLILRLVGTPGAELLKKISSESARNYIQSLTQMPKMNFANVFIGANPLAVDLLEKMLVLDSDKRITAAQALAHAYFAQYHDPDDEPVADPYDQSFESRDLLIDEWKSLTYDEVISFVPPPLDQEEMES
Target sequence in this assay (Q96SW2 whole entry): as the sequence (Q96SW2 whole entry partner) above

For data set [13] the target is unchanged. The experiment in a line: Protac activity at CRBN/p38alpha in human retina epithelial cells assessed as p38alpha degradation at 1 uM measured after 24 hrs by immunoblotting analysis. The class given is tissue-based. As to conditions: Epithelial cell.
Data set [14] has the same target. Description: Protac activity at CRBN/p38alpha in human MDA-MB-231 cells assessed as reduction in UV-induced MK2 phosphorylation at 1 uM after 48 hrs by immunoblotting analysis. The class given is cell-based. The gist of the method:
as §2

In data set [15] the target is T2, Protein cereblon/Mitogen-activated protein kinase 11. The experiment in a line: Protac activity at CRBN/p38beta in human T47D cells assessed as p38beta degradation at 1 uM measured after 24 hrs by immunoblotting analysis. The class given is cell-based.
Target sequence in this assay (Q15759 whole entry): as the sequence (Q15759 whole entry, looked up) above
Target sequence in this assay (Q96SW2 whole entry): as the sequence (Q96SW2 whole entry partner) above
Data set [16] has as its target T1, Protein cereblon/Mitogen-activated protein kinase 14. The experiment in a line: Protac activity at CRBN/p38alpha in human MDA-MB-231 cells assessed as p38alpha degradation measured after 24 hrs by immunoblotting analysis. The format is cell-based. The gist of the method: as §4
Target sequence in this assay (Q16539 whole entry): as the sequence (Q16539 whole entry) above
Target sequence in this assay (Q96SW2 whole entry): as the sequence (Q96SW2 whole entry partner) above
Data set [17] is described as follows: Induction of change in p38alpha protein expression in human MDA-MB-231 cells at 1 uM incubated for 16 hrs by mass spectrometry based proteomic analysis. The format is cell-based. As to conditions: mda-mb-231, 16 h. The gist of the method:
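MDA-MB-231 cells SILAC-labelled to ≥95% in arginine/lysine-free DMEM-F12 with 2% dialysed FBS; heavy cells got compound, light cells got DMSO, 16 h. Lysis in 4% SDS, 0.1 M DTT, Tris pH 7.6; FASP trypsin digestion overnight at 37 °C; nano-LC C18 MS/MS with 300 min run; protein-level heavy/light change.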

Calls of active or inactive are those of the source. No cut-off for these calls is given here.

Turning to `Cc1ccc(C(=O)NCCCc2cn(CCCC(=O)NCCCCNc3cccc4c3C(=O)N(C3CCC(=O)NC3=O)C4=O)nn2)cc1-n1c(C)cc(OCc2ccc(F)cc2F)c(Br)c1=O` (centres undefined), the Activity in [1] amounted to 84%; in data set [2], 91%.
Consider `Cc1ccc(C(=O)NCCCCNc2cccc3c2C(=O)N(C2CCC(=O)NC2=O)C3=O)cc1-n1c(C)cc(OCc2ccc(F)cc2F)c(Br)c1=O` (centres undefined), for which the Activity in data set [1] is 8%.
Regarding `Cc1ccc(C(=O)NCCCc2cn(CCCC(=O)NCCCNc3cccc4c3C(=O)N(C3CCC(=O)NC3=O)C4=O)nn2)cc1-n1c(C)cc(OCc2ccc(F)cc2F)c(Br)c1=O` (centres undefined), the Activity in data set [1] was 60%; in data set [2] it was 68%.
Consider `Cc1ccc(C(=O)NCCCCc2cn(CCCC(=O)NCCCCNc3cccc4c3C(=O)N(C3CCC(=O)N(C)C3=O)C4=O)nn2)cc1-n1c(C)cc(OCc2ccc(F)cc2F)c(Br)c1=O` (centres undefined), for which the outcome in data set [3], in [4] and in data set [5] was inactive.
For `Cc1ccc(C(=O)NCCc2cn(CCCC(=O)NCCCCNc3cccc4c3C(=O)N(C3CCC(=O)NC3=O)C4=O)nn2)cc1-n1c(C)cc(OCc2ccc(F)cc2F)c(Br)c1=O` (centres undefined), the Activity in data set [1] was 40%; in data set [2], 25%.
For `Cc1ccc(C(=O)NCCCCc2cn(CCOCCOCCOCCOCCNc3cccc4c3C(=O)N(C3CCC(=O)NC3=O)C4=O)nn2)cc1-n1c(C)cc(OCc2ccc(F)cc2F)c(Br)c1=O` (centres undefined) the same measures were 92% and 41%.
`Cc1ccc(C(=O)NCCOCCOCCNc2cccc3c2C(=O)N(C2CCC(=O)NC2=O)C3=O)cc1-n1c(C)cc(OCc2ccc(F)cc2F)c(Br)c1=O` (centres undefined): the Activity in data set [1] turned out to be 60%.
Regarding `Cc1ccc(C(=O)NCCCCc2cn(CC[C@H](N)C(=O)NCCCCNc3cccc4c3C(=O)N(C3CCC(=O)NC3=O)C4=O)nn2)cc1-n1c(C)cc(OCc2ccc(F)cc2F)c(Br)c1=O` (some centres undefined), the Activity in [2] worked out at 4%.
With `Cc1ccc(C(=O)NCCCCc2cn(CCCC(=O)NCCOCCOCCNc3cccc4c3C(=O)N(C3CCC(=O)N(Cc5ccccc5[N+](=O)[O-])C3=O)C4=O)nn2)cc1-n1c(C)cc(OCc2ccc(F)cc2F)c(Br)c1=O` (centres undefined), the results for the Activity in data set [1] and in [2] were 3% and 20%, respectively.
For `Cc1ccc(C(=O)NCCCCc2cn(CCCC(=O)NCCCCCNc3cccc4c3C(=O)N(C3CCC(=O)NC3=O)C4=O)nn2)cc1-n1c(C)cc(OCc2ccc(F)cc2F)c(Br)c1=O` (centres undefined) the same measures were 77% and 82%.
For `Cc1ccc(C(=O)NCCCCc2cn(CCOCCOCCOCCNc3cccc4c3C(=O)N(C3CCC(=O)NC3=O)C4=O)nn2)cc1-n1c(C)cc(OCc2ccc(F)cc2F)c(Br)c1=O` (centres undefined) the same measures were 78% and 26%.
The matching figures for `Cc1ccc(C(=O)NCCCCc2cn(CCCC(=O)NCCOCCOCCNc3cccc4c3C(=O)N(C3CCC(=O)NC3=O)C4=O)nn2)cc1-n1c(C)cc(OCc2ccc(F)cc2F)c(Br)c1=O` (centres undefined): 79% and 85%.
Take `Cc1ccc(C(=O)NCCCCNC(=O)c2ccc3c(c2)C(=O)N(C2CCC(=O)NC2=O)C3=O)cc1-n1c(C)cc(OCc2ccc(F)cc2F)c(Br)c1=O` (centres undefined): in data set [1], the Activity amounted to 40%.
Still for that read-out and setting: the result for `Cc1ccc(C(=O)NCCOCCOCCNC(=O)c2ccc3c(c2)C(=O)N(C2CCC(=O)NC2=O)C3=O)cc1-n1c(C)cc(OCc2ccc(F)cc2F)c(Br)c1=O` (centres undefined) reads 55%.
On to `Cc1ccc(C(=O)NCCCCc2cn(CCCC(=O)NCCCCCCNc3cccc4c3C(=O)N(C3CCC(=O)NC3=O)C4=O)nn2)cc1-n1c(C)cc(OCc2ccc(F)cc2F)c(Br)c1=O` (centres undefined), for which the Activity in data set [1] worked out at 67%; in data set [2], 47%.
Consider `Cc1ccc(C(=O)NCCOCCOCCOCCOCCOCCOCCNc2cccc3c2C(=O)N(C2CCC(=O)NC2=O)C3=O)cc1-n1c(C)cc(OCc2ccc(F)cc2F)c(Br)c1=O` (centres undefined), for which the Activity in [1] came out at 82%; in [2] it was 20%.
As to `Cc1ccc(C(=O)NCCCCc2cn(CC[C@H](NC(=O)OC(C)(C)C)C(=O)NCCCCNc3cccc4c3C(=O)N(C3CCC(=O)NC3=O)C4=O)nn2)cc1-n1c(C)cc(OCc2ccc(F)cc2F)c(Br)c1=O` (some centres undefined), the Activity turned out to be 81% in [1] and 93% in data set [2].
Take `Cc1ccc(C(=O)NCCCCc2cn(CCCC(=O)NCCCCNc3cccc4c3C(=O)N(C3CCC(=O)NC3=O)C4=O)nn2)cc1-n1c(C)cc(OCc2ccc(F)cc2F)c(Br)c1=O` (centres undefined): the outcome in [6], in [3], in data set [7], in data set [8], in data set [9] and in data set [10] was Active. Further, the result in data set [13] and in data set [14] was Active. The Activity is 84% in data set [1], 89% in [2] and “Active” in data set [17]. Moreover, the DC50 in data set [11] came out at 48.9 nM; in data set [12] it was 24 nM; in data set [15], 48.5 nM; in data set [16] it was 27.2 nM.
As for `Cc1ccc(C(=O)NCCc2cn(CCCC(=O)NCCNc3cccc4c3C(=O)N(C3CCC(=O)NC3=O)C4=O)nn2)cc1-n1c(C)cc(OCc2ccc(F)cc2F)c(Br)c1=O` (centres undefined), the Activity in [2] came out at 8%.
For the molecule `Cc1ccc(C(=O)NCCCCc2cn(CCCC(=O)NCCOCCOCCNC(=O)c3ccc4c(c3)C(=O)N(C3CCC(=O)N(Cc5ccccc5[N+](=O)[O-])C3=O)C4=O)nn2)cc1-n1c(C)cc(OCc2ccc(F)cc2F)c(Br)c1=O` (centres undefined), the Activity was determined as 0.5% in data set [1] and 76% in [2].
`Cc1ccc(C(=O)NCCc2cn(CCCC(=O)NCCCNc3cccc4c3C(=O)N(C3CCC(=O)NC3=O)C4=O)nn2)cc1-n1c(C)cc(OCc2ccc(F)cc2F)c(Br)c1=O` (centres undefined): the Activity is 36% in [1] and 42% in data set [2].
The matching figures for `Cc1ccc(C(=O)NCCCCc2cn(CCCC(=O)NCCNc3cccc4c3C(=O)N(C3CCC(=O)NC3=O)C4=O)nn2)cc1-n1c(C)cc(OCc2ccc(F)cc2F)c(Br)c1=O` (centres undefined): 12% and 40%.
Regarding `C=C1c2cccc(NCCCCCCNC(=O)CCCn3cc(CCCCNC(=O)c4ccc(C)c(-n5c(C)cc(OCc6ccc(F)cc6F)c(Br)c5=O)c4)nn3)c2C(=O)N1C1CCC(=O)N(C)C1=O` (centres undefined), the result in data set [3], in data set [4] and in [5] was inactive.
Turning to `Cc1ccc(C(=O)NCCCCc2cn(CCCC(=O)NCCCNc3cccc4c3C(=O)N(C3CCC(=O)NC3=O)C4=O)nn2)cc1-n1c(C)cc(OCc2ccc(F)cc2F)c(Br)c1=O` (centres undefined), the Activity in data set [1] amounted to 74%; in [2], 87%.
Consider `C=C1c2cccc(NCCCCCNC(=O)CCCn3cc(CCCCNC(=O)c4ccc(C)c(-n5c(C)cc(OCc6ccc(F)cc6F)c(Br)c5=O)c4)nn3)c2C(=O)N1C1CCC(=O)NC1=O` (centres undefined), for which the Activity in data set [1] stood at 47%; in data set [2], 16%.

One may read the DC50 as the midpoint of the concentration-degradation curve.
